Screens: PubChem, several laboratories
Rpn11 inh – Rpn11 (PSMD14) deubiquitinase inhibitors, primary screen, biochemical, fluorescence polarization, uHTS | 26S proteasome non-ATPase regulatory subunit 14 (Homo sapiens), O00487 | human 26S proteasome, Ub4-pepOG fluorescence polarization; 20S core pre-blocked with epoxomicin | inhibition, % at 20 µM | hit rate 0.59% among 360,000;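 active means inhibition at 20 µM, scaled to each plate's controls, above about 33%, limit read from the data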
Target sequence (O00487 whole entry, looked up): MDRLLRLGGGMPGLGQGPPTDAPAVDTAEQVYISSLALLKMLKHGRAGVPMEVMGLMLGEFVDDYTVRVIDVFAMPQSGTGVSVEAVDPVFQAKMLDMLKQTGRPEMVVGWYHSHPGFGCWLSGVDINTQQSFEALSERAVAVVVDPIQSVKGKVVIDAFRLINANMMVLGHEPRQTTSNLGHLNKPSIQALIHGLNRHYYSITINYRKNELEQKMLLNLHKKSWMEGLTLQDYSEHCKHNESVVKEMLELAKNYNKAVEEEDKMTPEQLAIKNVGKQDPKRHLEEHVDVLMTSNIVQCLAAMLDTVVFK
HNF4A DNA FP – change in binding of human HNF4A to DNA, primary screen, biochemical, fluorescence polarization, FITC-DNA; activity change, % at 10 µM; hit rate 0.3% among 360,000; 1 h; in the data active means activity change above about 30%, passing the limit was not always enough
Neddyl block – inhibitors of cullin neddylation, primary screen, biochemical, TR-FRET, uHTS, NAE and Ubc12; AID 651699, 2012; hit rate 0.58% among 360,000; inhibition, % at 25 µM; in the data active means inhibition above about 36%
CSN inh – inhibitors of CSN-mediated cullin deneddylation, primary screen, biochemical, fluorescence polarization, uHTS; COP9 signalosome complex subunit 5 (Homo sapiens), Q92905; Purified CSN, SCF-Nedd8-OG deneddylation; inhibition, % at 12.5 µM; hit rate 0.38% among 360,000; AID 651999, 2013;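 active means pattern-corrected inhibition above about 35%, with an unprinted fluorescence ratio check between 0.5 and 1.5, limit read from the data, passing the limit was not always enough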
Target sequence (Q92905 whole entry, looked up, one chain of several): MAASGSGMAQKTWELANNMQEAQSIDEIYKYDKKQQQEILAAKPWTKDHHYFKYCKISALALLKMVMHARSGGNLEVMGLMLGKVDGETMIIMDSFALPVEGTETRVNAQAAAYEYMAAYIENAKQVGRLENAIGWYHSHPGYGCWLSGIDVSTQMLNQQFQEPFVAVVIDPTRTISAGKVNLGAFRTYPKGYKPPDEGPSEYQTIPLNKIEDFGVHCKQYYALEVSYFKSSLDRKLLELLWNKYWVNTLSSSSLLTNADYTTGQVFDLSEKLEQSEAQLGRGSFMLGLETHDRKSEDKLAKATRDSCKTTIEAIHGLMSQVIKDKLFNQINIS
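Assay system: purified human Csn5 enzyme expressed in HEK293T cells; Input: 0.24 nM Csn5 enzyme, final concentration; Reagent: 10 nM SCFSkp2-Nedd8OG; Compound dosing: 12.5 µM single point; Times: reaction 90 min, room temperature; Technique: fluorescence polarization readout.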
PREPL inh – PREPL enzyme inhibitors, primary screen, biochemical, fluorescence polarization; Prolyl endopeptidase-like (Homo sapiens), Q4J6C6; inhibition, % at 5.96 µM; recombinant PREPL, fluorescence polarization activity-based probe; hit rate 0.68% among 320,000; in the data active means inhibition above about 43%
TbMetRS inhib – T. brucei MetRS inhibitors, primary screen, biochemical, luminescence; methionyl-tRNA synthetase (Trypanosoma brucei brucei); purified T. brucei MetRS, ATP depletion, Kinase-Glo luminescence; inhibition, % at 11.9 µM; hit rate 0.4% among 360,000; AID 624268, 2012;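 active means inhibition above a per-plate cutoff of the control wells' mean inhibition plus 3 SD, cut at about 5.5% in these data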
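Material: T. brucei methionyl-tRNA synthetase, purified; reagent: substrates ATP, L-methionine and bulk Escherichia coli tRNA; dosing: 11.9 µM single point; timing: 15 min plus 2 h at 25 °C; detection: luminescence of leftover ATP; evaluation: % inhibition; control set: DMSO-only wells as low control; replicates: singlicate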
Each line names hits and unclear results; the compound was inactive in the other large screens. Only some compounds are listed: those with a hit (about 2.4% of all), similar ones and a draw of the others.

CCOc1ccc(OCC)c(S(=O)(=O)n2ccnc2C)c1	HNF4A DNA FP 48
CC(C)Cn1c(SCC(=O)c2c(N)n(C)c(=O)n(C)c2=O)nc2ccccc21	none
Nc1cccc2c(O)cccc12	Neddyl block 44.5
O=C(C1CCN(S(=O)(=O)Cc2ccccc2)CC1)N1CCN(c2ncccn2)CC1	CSN inh 101.0
O=c1[nH]c2ccccc2nc1/C=C/c1ccc(O)cc1	HNF4A DNA FP 36 (not shown: Rpn11 inh, PREPL inh)
CC(=O)NC(=S)NNC(=O)C(c1ccccc1)c1ccccc1	CSN inh 77.5
C#CCNC(=O)C[C@@H]1C[C@@]2(C(=O)OCC)CCCC=C2N(Cc2ccccc2)C1=O	none (no result: Rpn11 inh, PREPL inh)
Cc1ccc(-c2nn(-c3ccccc3)cc2C=C2SC(=S)N(CCS(=O)(=O)O)C2=O)cc1	CSN inh 47.2 (no result: PREPL inh)
Cn1cc(C(=O)c2ccccc2C(=O)O)cc1C(=O)C(Cl)(Cl)Cl	CSN inh 43.5
CCOc1ccc(C(C)C)cc1S(=O)(=O)n1ccnc1C	CSN inh 73
COC12CC(=O)C(C(C)=O)=C(O)C1(C)c1c(O)c(C)c(O)c(C(C)=O)c1O2 (centres undefined)	HNF4A DNA FP 65, CSN inh 43 (not shown: Rpn11 inh, PREPL inh)
COc1ccc(N(C)S(=O)(=O)c2cccc(C(=O)OCC(=O)N3CC(C)CC(C)C3)c2)cc1 (centres undefined)	none
CCC(CC)c1nnc(NC(=O)c2cc([N+](=O)[O-])ccc2N2CCCCC2)s1	CSN inh 47
CC(=O)N1CCc2c(sc(NC(=O)c3ccc(S(=O)(=O)N(C)CC4CCCO4)cc3)c2C(N)=O)C1 (centres undefined)	none (no result: PREPL inh)
CC1Cc2ccccc2N1S(=O)(=O)c1cnc[nH]1 (centres undefined)	none
O=C(N/N=C/C=C\c1ccccc1[N+](=O)[O-])c1cccs1	none
COC(=O)C1(C(=O)OC)C/C=C\CCN(S(=O)(=O)c2ccccc2[N+](=O)[O-])CC1	none (no result: Rpn11 inh, PREPL inh)
N#Cc1ccsc1NC(=O)c1cccc(-n2cnnn2)c1	HNF4A DNA FP 41.8, CSN inh 38.0 (not shown: Rpn11 inh)
CC(=O)OCC1OC(n2c(S)c(C#N)c(-c3ccccc3)c(C#N)c2=O)C(OC(C)=O)C(OC(C)=O)C1OC(C)=O (centres undefined)	none (no result: PREPL inh)
COc1ccccc1NC(=O)N(C)C[C@H]1Oc2ncc(Br)cc2C(=O)N([C@H](C)CO)C[C@H]1C	none (no result: PREPL inh)
CCOC(=O)C1(C)CCCN(C(=O)c2cccc(C#N)c2)C1 (centres undefined)	none (no result: PREPL inh)
COc1cc(/C=C2/SC(=S)N(Cc3ccccc3)C2=O)cc(Cl)c1O	none (not shown: Rpn11 inh)
CN1c2ccsc2/C(=N/NC(=O)c2c(F)cccc2F)CS1(=O)=O	none
Cn1cnnc1SCC(=O)Nc1ccc(OCc2ccccc2)cc1	CSN inh 49.8
CC[C@H](C)[C@@H](CO)NC(=O)[C@H]1O[C@@H](n2ccc(N)nc2=O)[C@H](O)[C@@H]1O	none (no result: PREPL inh)
Cc1nnc(NC(=O)c2sc3nc(-c4cccs4)cc(C(F)(F)F)c3c2N)s1	CSN inh 106.1 (not shown: Rpn11 inh)
Cc1csc(=O)n1CCC(=O)OCC(=O)NCc1ccccc1	none (no result: PREPL inh)
Cc1ccc(Nc2nc(N)nc(CSc3nnnn3-c3ccccc3)n2)cc1	CSN inh 40.5
NC(Cc1ccc(Cl)cc1)c1csc(NC(=O)Nc2ccccc2-c2ccccc2)n1 (centres undefined)	none (no result: PREPL inh)
O=C(c1cccs1)N1C[C@@H](n2cc(C3CC3)nn2)[C@H](O)C[C@@H]1c1ccc(Cl)cc1	none (no result: PREPL inh)
Cc1ccc(/C=N/Nc2ccnc3cc(Cl)ccc23)c(C)c1	Neddyl block 45
C#CCOCCOCCOCCNc1nc(N2CCOCC2)nc(N2CCN(C(=O)[C@H](Cc3cc4ccccc4[nH]3)n3cc([C@@H](N)C(C)CC)nn3)CC2)n1 (some centres undefined)	none
O=C1N[C@@H](c2ccccc2)COC(=O)[C@H](Cc2ccc(F)cc2)C/C=C\C[C@H]1CC(=O)N(CCO)Cc1ccccc1	none (no result: PREPL inh)
CCOC(=O)C1=CCC(C(C)(C)C)N(S(=O)(=O)c2ccc(C)cc2)C1 (centres undefined)	CSN inh 110 (no result: PREPL inh)
CNC(=S)N1N=C(c2cccs2)CC1c1ccc(OC)cc1 (centres undefined)	none
Nc1ncnc2c1ncn2[C@@H]1O[C@H](C(=O)N[C@H]2c3ccccc3C[C@H]2O)[C@@H](O)[C@H]1O	none (no result: PREPL inh)
CCc1ccc(CN(Cc2cccnc2)C(=O)/C=C/c2ccc(OC)cc2)cc1	HNF4A DNA FP 60.3 (not shown: Rpn11 inh)
CCN(CC)CCN(Cc1cc2cc3c(cc2[nH]c1=O)OCO3)C(=S)NCc1ccco1	CSN inh 35
Oc1ccccc1/C=N/NC(=S)NC1CC2CC1C1C=CCC21 (centres undefined)	Neddyl block 53
CCC(Oc1ccccc1OC)C(=O)N1CC(=O)Nc2ccccc21 (centres undefined)	none
Cc1ccccc1S(=O)(=O)NC(=O)C1(C)CCN1C(=O)C(C)(C)c1ccccc1 (centres undefined)	HNF4A DNA FP 38.8 (no result: PREPL inh)
O=c1c2c3nc4ccccc4nc3n(CC3CCCO3)c2ncn1CCc1ccccc1 (centres undefined)	Neddyl block 51
CCOc1ccc(NS(=O)(=O)c2ccc(C(=O)N(C)Cc3cccc(OC)c3OC)cc2)cc1	none
COc1ccc(CCn2c(=N)c(C(=O)NC3CCCC3)cc3c(=O)n4ccccc4nc32)cc1	none
COc1ccc(-c2csc(Cc3nnc(N4CCOCC4)n3-c3ccccc3)n2)cc1	PREPL inh 50.9
Nn1cc(-c2ccccc2)nc1SCC(=O)NCCc1ccccc1	none
COc1cc2c(cc1OC)C(CSc1ccccc1C(=O)O)=NC(C)(C)C2	Neddyl block 40.9
CC(C)c1nnc(NC(=O)c2cccc(-n3cnnn3)c2)s1	none
O=c1oc(-c2ccco2)nc2sc3c(c12)CCCC3	PREPL inh 72.4 (not shown: Neddyl block)
O=S(=O)(O)c1cc(O)c2ccc(Nc3ccccc3)cc2c1	Neddyl block 53.8 (no result: PREPL inh)
CN1C(=O)[C@H]2[C@@H](c3ccc(C(F)(F)F)cc3)N[C@]3(CCCN(Cc4ccc(Br)cc4)C3=O)[C@H]2C1=O	none (no result: PREPL inh)
O=[N+]([O-])c1ccc(/C=N/NC(=S)Nc2ccccc2F)o1	none
CCCCC1CC2=C(C(=O)OC(C)(C)O2)C(c2ccc(Cl)cc2)O1 (centres undefined)	none (no result: PREPL inh)
Cc1ccccc1C(=O)Nc1nc(SCc2ccc(Cl)cc2)n[nH]1	none
CCOc1ccc(C(=O)Nc2cc(NC(=O)c3ccc(OCC)c(Cl)c3)cc(C(=O)O)c2)cc1Cl	CSN inh 48.8 (no result: PREPL inh)
COc1ccc(NC(=O)c2cc([N+](=O)[O-])ccc2N2CCCCC2)cc1	HNF4A DNA FP 31
CC(=O)c1ccc(N2CCN(C(=O)C3CCN(S(=O)(=O)c4ccc(F)cc4)CC3)CC2)cc1	none
Nc1ccccc1O	none
O=c1[nH]c(CSc2ccccn2)nc2ccccc12	none
COc1cc2c(cc1OC)CN(c1nc(-c3cccnc3)nc3ccccc13)CC2	CSN inh 37
